In ChEMBL document CHEMBL2203158, “Fluorescent derivatives of AC-42 to probe bitopic orthosteric/allosteric binding mechanisms on muscarinic M1 receptors” (J Med Chem, 2012):
The source made the active and inactive calls. The rule behind the calls is not given here.

Tests used:
[1] = biological target: T1, Muscarinic acetylcholine receptor M1 (Homo sapiens, UniProt P11229); assay: Displacement of [3H]NMS from EGFP-fused human M1 receptor N-terminal truncated at 17 residues expressed in HEK293 cells after 22 hrs by liquid scintillation counting; assay type: cell-based
T1 sequence (P11229 whole entry): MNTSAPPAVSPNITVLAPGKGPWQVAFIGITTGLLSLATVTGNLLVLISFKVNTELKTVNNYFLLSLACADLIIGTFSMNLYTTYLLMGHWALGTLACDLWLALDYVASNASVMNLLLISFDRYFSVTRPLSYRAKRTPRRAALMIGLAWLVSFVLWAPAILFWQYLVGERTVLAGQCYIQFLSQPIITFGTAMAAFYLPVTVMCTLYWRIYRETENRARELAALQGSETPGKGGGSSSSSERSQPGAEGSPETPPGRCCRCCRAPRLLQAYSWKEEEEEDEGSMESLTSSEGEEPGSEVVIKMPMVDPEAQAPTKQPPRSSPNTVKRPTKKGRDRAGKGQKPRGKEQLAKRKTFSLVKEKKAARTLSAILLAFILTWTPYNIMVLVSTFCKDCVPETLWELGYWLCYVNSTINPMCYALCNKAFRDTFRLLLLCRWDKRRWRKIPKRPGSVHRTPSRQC

[2] = biological target: T2, Muscarinic acetylcholine receptor M1 (Homo sapiens) (UniProt P11229); assay: Allosteric modulation of EGFP-fused human M1 receptor N-terminal truncated at 17 residues expressed in HEK293 cells after 4 hrs by FRET assay in presence of para-LRB-AC42; assay type: cell-based
T2 sequence (whole entry): T1 sequence (P11229 whole entry)
How it was run: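 EGFP emission was read at 510 nm with excitation at 470 nm. Specific signal was the difference from 20 μM atropine. Kx and α came from an allosteric model fit, with three or more independent runs done in duplicate.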

[3] = biological target: T1, Muscarinic acetylcholine receptor M1; assay type: cell-based, HEK293
[4] = biological target: Muscarinic acetylcholine receptor M3 (Homo sapiens) (UniProt P20309); assay: Antagonist activity at human M3 receptor in HEK293 cells assessed as inhibition of 20 uM carbachol induced calcium response at 10 uM by fluorescence assay; assay type: functional, cell-based
How it was run: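 Nontransfected HEK cells (endogenous M3) loaded with 5 μM Indo-1 AM, 45 min, 37 °C, trypsin/EDTA harvested, suspended at 10⁶ cells/mL in Hepes buffer with 1 mg/mL BSA. Calcium read at 37 °C as 400 nm emission (338 nm excitation), peak normalized to 20 μM digitonin maximum.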

[5] = biological target: T1, Muscarinic acetylcholine receptor M1; assay: (§1) Antagonist activity at EGFP-fused human M1 receptor N-terminal truncated at 17 residues expressed in HEK293 cells assessed as inhibition of carbachol induced calcium response by fluorescence assay; assay type: functional, cell-based
[6] = biological target: T2, Muscarinic acetylcholine receptor M1 (Homo sapiens); assay: as §1; assay type: functional, cell-based
[7] = biological target: T1, Muscarinic acetylcholine receptor M1; assay: Partial agonist activity at human full length M1 receptor expressed in HEK293 cells assessed as induction of calcium response by fluorescence assay; assay type: functional, cell-based
How it was run: (§2)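 Stably transfected HEK293 cells (hygromycin-selected) were loaded with 5 μM Indo-1 AM for 45 min at 37 °C, then suspended at 10⁶ cells/mL in Hepes buffer with BSA. […] EC50 and Emax are mean ± SD of two determinations.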

[8] = biological target: T1, Muscarinic acetylcholine receptor M1; assay: Partial agonist activity at EGFP-fused human M1 receptor N-terminal truncated at 11 residues expressed in HEK293 cells assessed as induction of calcium response by fluorescence assay; assay type: functional, cell-based; how it was run: as §2
[9] = biological target: T1, Muscarinic acetylcholine receptor M1; assay: Partial agonist activity at EGFP-fused human full length M1 receptor expressed in HEK293 cells assessed as induction of calcium response by fluorescence assay; assay type: functional, cell-based; how it was run: as §2
[10] = biological target: T2, Muscarinic acetylcholine receptor M1 (Homo sapiens); settings: HEK293, 10 uM
[11] = biological target: T1, Muscarinic acetylcholine receptor M1; assay: Partial agonist activity at EGFP-fused human M1 receptor N-terminal truncated at 17 residues expressed in HEK293 cells assessed as induction of calcium response by fluorescence assay; assay type: functional, cell-based; how it was run: as §2
[12] = biological target: T2, Muscarinic acetylcholine receptor M1 (Homo sapiens); settings: HEK293, 10 uM; remark: listed apart in the source
[13] = biological target: T2, Muscarinic acetylcholine receptor M1 (Homo sapiens); settings: HEK293, 200 nM
[14] = biological target: T2, Muscarinic acetylcholine receptor M1 (Homo sapiens); assay: Binding affinity to EGFP-fused human M1 receptor N-terminal truncated at 17 residues expressed in HEK293 cells assessed as maximal amplitude after 4 hrs by FRET assay; assay type: cell-based
How it was run: (§3)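 EGFP emission was read at 510 nm; specific binding is atropine-sensitive fluorescence extinction. Kd, maximal FRET amplitude and Ki/Kx/α come from Hill or competitive/allosteric fits, mean ± SE, n≥3.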

[15] = biological target: T1, Muscarinic acetylcholine receptor M1; assay: Displacement of [3H]NMS from EGFP-fused human M1 receptor N-terminal truncated at 17 residues expressed in HEK293 cells assessed as reduction of [3H]NMS dissociation rate after 22 hrs by liquid scintillation counting; assay type: cell-based
[16] = biological target: T1, Muscarinic acetylcholine receptor M1; assay: Binding affinity to EGFP-fused human M1 receptor N-terminal truncated at 17 residues expressed in HEK293 cells after 4 hrs by FRET assay; assay type: cell-based; how it was run: as §3
[17] = biological target: T2, Muscarinic acetylcholine receptor M1 (Homo sapiens); settings: HEK293
[18] = biological target: T2, Muscarinic acetylcholine receptor M1 (Homo sapiens); assay: Partial agonist activity at EGFP-fused human M1 receptor N-terminal truncated at 17 residues expressed in HEK293 cells assessed as inhibition of carbachol induced calcium response at 1 uM by fluorescence assay relative to control; assay type: functional, cell-based
[19] = biological target: T2, Muscarinic acetylcholine receptor M1 (Homo sapiens); assay: Partial agonist activity at EGFP-fused human M1 receptor N-terminal truncated at 17 residues expressed in HEK293 cells assessed as inhibition of carbachol induced calcium response at […] by fluorescence assay; assay type: functional, cell-based

Muscarinic acetylcholine receptor M3 (Homo sapiens), sequence (P20309 whole entry, looked up): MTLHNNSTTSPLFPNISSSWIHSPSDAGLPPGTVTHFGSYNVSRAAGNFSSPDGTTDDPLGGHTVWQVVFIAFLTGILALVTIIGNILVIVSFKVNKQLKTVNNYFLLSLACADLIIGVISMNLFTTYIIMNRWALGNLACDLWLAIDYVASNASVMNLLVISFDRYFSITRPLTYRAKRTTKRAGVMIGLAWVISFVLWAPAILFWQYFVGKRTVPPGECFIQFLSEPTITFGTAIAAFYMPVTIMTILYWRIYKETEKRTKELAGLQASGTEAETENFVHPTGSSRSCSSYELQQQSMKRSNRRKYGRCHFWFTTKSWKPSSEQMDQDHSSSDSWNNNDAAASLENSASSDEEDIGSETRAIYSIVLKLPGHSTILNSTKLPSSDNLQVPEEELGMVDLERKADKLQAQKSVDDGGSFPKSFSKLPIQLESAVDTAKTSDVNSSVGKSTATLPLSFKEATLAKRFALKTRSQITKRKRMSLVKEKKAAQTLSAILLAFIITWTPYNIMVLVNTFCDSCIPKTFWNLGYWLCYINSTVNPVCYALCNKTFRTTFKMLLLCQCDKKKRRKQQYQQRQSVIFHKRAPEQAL

SMILES: Clc1ccc2c(c1)N=C(N1CCNCC1)c1ccccc1N2 [N-DESMETHYLCLOZAPINE]
- Ki [1]: 0.0603 µM
- pKx [2]: 6.92

SMILES: Cc1ccccc1C(=O)CCCN1CCC(CCCCCN)CC1
- Ki [3]: 1.29 µM
- inhibition [4]: inactive
- Ki [1]: 1.95 µM
- IC50 [5]: 3.7 µM
- inhibition [6]: Dose-dependent effect

SMILES: C#C[C@]1(O)CC[C@H]2[C@@H]3CC[C@H]4Cc5nc6nc7ccccc7n6cc5C[C@]4(C)[C@H]3CC[C@@]21C
- pKx [2]: 5.03

SMILES: CCCCC1CCN(CCCC(=O)c2ccccc2C)CC1
- Ki [3]: 0.891 µM
- EC50 [7]: 0.74 µM
- EC50 [8]: 0.72 µM
- EC50 [9]: 0.21 µM
- Ki [1]: 1.74 µM
- inhibition [10]: inactive
- EC50 [11]: 0.45 µM
- inhibition [12]: inactive
- inhibition [13]: inactive

SMILES: CCN(CC)c1ccc2c(-c3ccc(S(=O)(=O)NCCCCCC4CCN(CCCC(=O)c5ccccc5C)CC4)cc3S(=O)(=O)[O-])c3ccc(=[N+](CC)CC)cc-3oc2c1
- inhibition [4]: inactive
- Activity [14]: 26.5%
- EC50 [15]: 25.1 µM
- Ki [1]: 1 µM
- Kd [16]: 0.794 µM
- IC50 [5]: 0.3 µM
- inhibition [6]: Dose-dependent effect

SMILES: COc1cc2c(cc1OC)[C@@]13CCN4CC5=CCO[C@H]6CC(=O)N2[C@H]1[C@H]6[C@H]5C[C@H]43 [BRUCINE]
- Ki [3]: 44.7 µM
- pKx [17]: 4.59

SMILES: CCN(CC)c1ccc2c(-c3ccc(S(=O)(=O)[O-])cc3S(=O)(=O)NCCCCCC3CCN(CCCC(=O)c4ccccc4C)CC3)c3ccc(=[N+](CC)CC)cc-3oc2c1
- Emax [18]: 20%

SMILES: CCN(CC)c1ccc2c(-c3ccc(S(=O)(=O)O)cc3S(=O)(=O)[O-])c3ccc(=[N+](CC)CC)cc-3oc2c1
- Activity [19]: inactive
- Ki [1]: > 1000 µM
